Screening results (PubChem)
NCF1 inh: p47phox (human) inhibition; actives 0.53% (n = 220,000); p47phox/p22phox peptide binding, fluorescence polarization, 2 h; inhibition, % at 24.7 µM; P14598;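 active = inhibition above about 30%, limit read from the data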
PMI act: increases human mannose-6-phosphate isomerase activity. activation factor at 20 µM. actives 0.005% (n = 190,000). purified human PMI, coupled resazurin fluorescence, 20 min; hits give high values; 1 = vehicle control, 0 substrate-free wells;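 active = activation factor of 2 or more at 20 µM, relative to plate controls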
Target sequence (P34949 whole entry, looked up): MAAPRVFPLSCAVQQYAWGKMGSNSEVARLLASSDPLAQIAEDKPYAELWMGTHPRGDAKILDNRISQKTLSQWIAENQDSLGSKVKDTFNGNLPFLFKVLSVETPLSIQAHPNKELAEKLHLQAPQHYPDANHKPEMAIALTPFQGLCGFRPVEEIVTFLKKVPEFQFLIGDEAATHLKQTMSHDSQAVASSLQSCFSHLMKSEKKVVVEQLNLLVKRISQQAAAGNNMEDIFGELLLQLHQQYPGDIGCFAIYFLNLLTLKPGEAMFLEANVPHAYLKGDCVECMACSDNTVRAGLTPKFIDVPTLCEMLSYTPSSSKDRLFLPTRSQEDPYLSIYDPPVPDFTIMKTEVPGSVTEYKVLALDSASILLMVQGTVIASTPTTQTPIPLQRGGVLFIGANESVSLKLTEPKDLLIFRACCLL
Diaph act CS: counter-screen for diaphorase-based assays: diaphorase activators and chemical reducers | AID 1229 | actives 0.005% (n = 190,000) | activation factor at 20 µM | Diaphorase/resazurin coupled assay, resorufin fluorescence, 16 min; hits give high values; 1 = vehicle wells, 0 = NADH-free wells;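 active = diaphorase activity raised at least twofold by the compound at 20 µM; inactive = activation factor below 2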
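System – purified diaphorase enzyme from Clostridium kluyveri · Input – enzyme 0.07 U/mL final · Also added – final NADH 0.114 mM, resazurin 0.1 mM · Measured by – fluorescence of resorufin, 544 nm excitation, 590 nm emission · Timing – 16 min enzyme reaction, ambient temperature · Measure – resorufin increase flagging diaphorase activators or reducers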
HMGR II inh: inhibitors of class II HMG-CoA reductase from Enterococcus faecalis. purified E. faecalis HMGR, NADPH absorbance 340 nm kinetic. inhibition, % at 10 µM. actives 0.41% (n = 190,000). AID 1066;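 active = inhibition above a set limit, the median over all tested compounds plus 3 SD, cut at about 9.5% in these data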;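 note: enzyme runs in reverse so mevalonate oxidation gives rising NADPH absorbance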
DTT redox prof: compounds producing H2O2 with reducing agent – biochemical, NIH compound library profiling, artefact control for MLSCN library redox annotation, primary screen. actives 0.03% (n = 200,000). activation, % at 10 µM. DTT-dependent redox cycling H2O2, phenol red/HRP absorbance; 100% = 100 µM peroxide control, 0% = buffer. AID 878;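 active = activation of at least 50% relative to the plate's high and low controls in the primary single-dose screen; inactive = activation below 50%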;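 note: compound incubated with DTT at 0.8 mM final as the reducing agent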
PMI act satM6P: increases human PMI activity with near-saturating mannose 6-phosphate | P34949 | coupled PMI enzyme assay, resazurin fluorescence, 20 min; hits give high values; 1 = untreated enzyme, 0 = substrate-free blank | activation factor at 20 µM | actives 0.34% (n = 190,000) | AID 1216;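 active = activation factor of 2 or more at 20 µM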
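assay system = human phosphomannose isomerase with PGI, G6PDH, diaphorase coupling enzymes | quantity = 15 ng/mL PMI | incubation = enzyme reaction with compound 20 min at room temperature | medium = HEPES pH 7.4 buffer with MgCl2 and Tween-20 | compound dosing = one concentration, 20 µM, in 1% DMSO | measured by = Diaphorase-driven resazurin-to-resorufin fluorescence, excitation 544, emission 590 nm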
Of the large screens only hits and unclear results are named; the others gave an inactive call. In the library only some 1.2% were active in any assay of this set; here they are far more common.

COc1ccc(-c2c(N)n[nH]c2C)cc1OC	HMGR II inh 14.7
O=C(O)c1cc(Br)ccc1NN=C1CCCCC1	PMI act satM6P 2.9
O=C(NN=C1CCCC1)c1n[nH]c2c1CCC2	none
COc1ccc(Nc2cc(Cl)nc(N)n2)cc1	HMGR II inh 10.9
O=C(N/N=C1/C(=O)c2cccc3cccc1c23)c1ccc(Cl)cc1	NCF1 inh 48
COc1ccc(/C=C(/C#N)S(=O)(=O)c2ccc(C)cc2)cc1	HMGR II inh 39.8
Cc1c(NC(=O)Cn2cnc3c(=O)n(C)c(=O)n(C)c32)cccc1-c1nc2ccccc2o1	none (no result: NCF1 inh, PMI act, Diaph act CS, HMGR II inh, PMI act satM6P)
Cc1[nH][nH]c(=O)c1C(c1ccc(-c2cccc(Cl)c2)o1)c1c(C)[nH][nH]c1=O	none (no result: PMI act, Diaph act CS, HMGR II inh, DTT redox prof, PMI act satM6P)
CC1(C)CC(N2CCCC2)=CC(=[N+]2CCCCCC2)C1	none
CN(C)c1ccc(/C=C/C=C2/SC(=S)N(c3ccccc3)C2=O)cc1	NCF1 inh 107
Nc1ccc(-n2nnnc2-c2ccco2)cc1	NCF1 inh 59
CCN1CCN(CCCNC(=O)c2ccc(/C=C3/Sc4ccccc4N(Cc4ccccc4F)C3=O)cc2)CC1	NCF1 inh 90
Cc1ccc(CCN2CC(C(=O)NCCCN3CCCCCC3)CC2=O)cc1 (stereo not given)	NCF1 inh 38
O=C(NCC1(N2CCOCC2)CCCCC1)c1cccc(S(=O)(=O)N2CCc3ccccc3C2)c1	none
Cn1c(C(C#N)C2=C(Cl)C(=O)N(c3ccccc3)C2=O)nc2ccccc21 (stereo not given)	NCF1 inh 48
CCC(C)(C)c1ccc(OCCCC[n+]2ccc(C)cc2)c(C(C)(C)CC)c1	NCF1 inh 33
CC1(C)CC(=O)C(C2C3=C(CC(C)(C)CC3=O)OC3=C2C(=O)CC(C)(C)C3)=C(O)C1	none (no result: PMI act, Diaph act CS, HMGR II inh, DTT redox prof, PMI act satM6P)
O=S(=O)(c1cc(Cl)ccc1Cl)n1ccnc1	NCF1 inh 147
CC1=C(C)C(=O)NC(Nc2nc(C)c3cc(C)cc(C)c3n2)N1 (stereo not given)	none (no result: NCF1 inh, PMI act, Diaph act CS, HMGR II inh, PMI act satM6P)
CCCc1cc(=O)n2c([nH]c3ccccc32)c1C#N	NCF1 inh 48.0
CCOc1ccc(NC(=O)Cn2nnc(-c3ccccc3F)n2)cc1	none
CCCCCC1=CCC/C1=N\NC(=O)c1ccc2c(c1)OCO2	none
O=C(O)CCC(=O)N1CCOc2ccc(Cl)cc21	NCF1 inh 37
Nn1c(SCC(=O)Nc2ccc3c(c2)OCO3)nncc1=O	HMGR II inh 9.7 (no result: NCF1 inh)
O=C(Nc1cccc(C(F)(F)F)c1)c1cccc(NS(=O)(=O)c2ccc(Br)c(C(=O)O)c2)c1	HMGR II inh 10.0
O=C(O)c1ccc(Sc2nnnn2-c2ccccc2)c([N+](=O)[O-])c1	none
O=C(Nc1ccc(Br)cn1)c1cccc(-c2cc3ccccc3oc2=O)c1	NCF1 inh 36.7
CCCC(=O)NC(=S)Nc1ccc(Cl)cn1	HMGR II inh 28.6
COc1ccccc1C(=O)NCCn1cc(SCC(=O)Nc2cc(C)on2)c2ccccc21	HMGR II inh 13
Cc1nc(NC(=O)c2ccc(-c3cc4ccccc4oc3=O)cc2)ccc1Br	none
Cc1sc2ncnc(SCC(=O)N(C(C)C)C(C)C)c2c1C	HMGR II inh 10.8
Cc1ccc(C)c(N2CCN(C(=O)C34CC5CC(C3)CC(n3nnc(C)n3)(C5)C4)CC2)c1	none (no result: PMI act, Diaph act CS, HMGR II inh, DTT redox prof, PMI act satM6P)
c1csc(-c2nc3nc4ccccc4nc3n2Cc2ccc3c(c2)OCO3)c1	none
CCOC(=O)Nc1ccc2c(c1)N(C(=O)N1CCN(C)CC1)c1ccccc1CC2	HMGR II inh 13
Cc1cc(OCC(=O)Nc2ccc(F)c(F)c2)nc(C(C)C)n1	NCF1 inh 165
COc1cc2c(cc1OC)CN(C(=O)c1ccc(S(=O)(=O)N3CCCCC3)cc1)CC2	NCF1 inh 49
COc1ccc(CNC(=O)C(=O)NCC2OCCN2S(=O)(=O)c2cccs2)cc1 (stereo not given)	none
COc1ccc(C(=O)NC(NC(=O)c2ccc(OC)c(OC)c2)c2ccccc2F)cc1OC	none
CCCCc1c(C)c(C#N)c2[nH]c3ccccc3n2c1=O	none
CCn1c(SCC(=O)Nc2nc(-c3ccc(C)cc3)cs2)nnc1-c1ccccc1	none
Nc1c(C(=O)O)sc2nc3c(cc12)CCCC3	none (no result: PMI act, Diaph act CS, HMGR II inh, DTT redox prof, PMI act satM6P)
Cc1cccc(C(=O)O/N=C2/CC3CCC2(C)C3(C)C)c1 (stereo not given)	HMGR II inh 11
Cc1ccc(C)c(NC(=O)CSc2nnc(-c3ccncc3)n2N)c1	NCF1 inh 34.1
CC1CCN(c2cc(N)c(Cl)cc2[N+](=O)[O-])CC1	HMGR II inh 16
CC(=O)/C(=N/Nc1ccccc1)Sc1nnc(CCc2ccccc2)n1-c1ccccc1	none
Fc1ccc(-c2csc3[n+]2CCS3)cc1	HMGR II inh 17
Cc1ccc2[nH]c3c(c2c1)CN(C(=O)CN1c2ccc(F)cc2CCC1C)CC3 (stereo not given)	NCF1 inh 196
COc1ccc(NC(=S)N=Nc2c(O)[nH]c3ccccc23)cc1	none (no result: PMI act, Diaph act CS, HMGR II inh, DTT redox prof, PMI act satM6P)
COc1cc(/C=C(\C#N)c2nc3ccccc3n2C)cc(OC)c1O	none
CC(C)C1=Nc2cccc3cccc(c23)N1	NCF1 inh 150.3
CCOP(=O)(OCC)C(Nc1ccc(C)cc1)c1ccco1 (stereo not given)	none
O=C(O)C1CCC(CNCc2ccccc2Cl)CC1 (stereo not given)	none
CCN1CCN(Cc2ccc(NC(=O)c3ccc(C)c(NC(=O)c4nccn4C)c3)cc2C(F)(F)F)CC1	none (no result: PMI act, Diaph act CS, HMGR II inh, DTT redox prof, PMI act satM6P)
O=[N+]([O-])c1cccc(-c2ccc(/C=N/Nc3nc(N4CCCCC4)nc(N4CCCCC4)n3)o2)c1	none
COc1ccccc1OCCNC(=O)C(=O)c1c[nH]c2ccccc12	none (no result: PMI act, Diaph act CS, HMGR II inh, DTT redox prof, PMI act satM6P)
COc1ccc(OC)c(CC(NC(C)=O)C(=O)NC2CCN(c3cc(C)nc4ncnn34)CC2)c1 (stereo not given)	HMGR II inh 9.7
Cc1ccc(C2c3c(oc4ccccc4c3=O)C(=O)N2c2nnc(C)s2)o1 (stereo not given)	none (no result: NCF1 inh, PMI act, Diaph act CS, HMGR II inh, PMI act satM6P)
O=C(O)C1CCCN1c1ncccn1 (stereo not given)	NCF1 inh 78
O=C(CCCSc1nnnn1-c1cccc2ccccc12)c1ccc(F)cc1	none
COc1ccc(NC(=O)Cn2nnc(-c3ccccc3F)n2)cc1	NCF1 inh 54
COc1ccc(N2CCN(C(=O)CCCCCn3c(=O)[nH]c4ccsc4c3=O)CC2)cc1	none
Nc1nc(CN2CCN(Cc3ccc4c(c3)OCO4)CC2)nc(Nc2ccccc2)n1	none
CCOc1ccc(NC(=O)Nc2ccc3nsnc3c2)cc1	none
